The values below come from ChEMBL document CHEMBL1135591, “Synthesis and characterization of a series of novel monoacylated ascorbic acid derivatives, 6-O-acyl-2-O-alpha-D-glucopyranosyl-L-ascorbic acids, as skin antioxidants” (J Med Chem, 2002).

Data set [1] in a line: Compound was evaluated for its partition between n-octanol and water(pH 7). It is filed as physicochemical. The following applies: buffer. The essentials:
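100 mM stock in DMSO diluted to 1 mM in 50 mM potassium phosphate buffer (pH 7.0); 5 mL aqueous solution mixed and partitioned with 5 mL n-octanol. Compound in the octanol phase quantified by HPLC (UV 240 nm). Mean ± SD, n = 6.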

The nature of data set [2]: Free radical scavenging assessed as 50% reduction in DPPH absorbance (516 nm). It is filed as functional. The gist of the method:
(§1)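 DPPH (0.5 mM in ethanol, 1 part) mixed with antioxidant in ethanol/H2O 1:1 (4 parts; 1.25 × 10⁻⁶ to 1.25 × 10⁻³ M solutions); DPPH in reaction 10⁻⁴ M. Room temperature, 20 min; decolorization read at 516 nm. EC50 = concentration giving 50% of blank absorbance, from dose-response curve; mean ± SD of triplicates.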

The nature of data set [3]: Free radical scavenging assessed as color reduction of DPPH. In kind it is functional. The gist of the method: as §1

The compound `CCCCCCCCCCCC(=O)OC[C@H](O)[C@H]1OC(O)=C(O[C@@H]2OC(CO)[C@@H](O)C(O)[C@@H]2O)C1=O` (stereo partly specified) displayed a Distribution percent in data set [1] of 83.8. Moreover, in data set [2], the EC50 is 4.6 10uM. Further, the Scavenging activity in data set [3] is 76.2%.

Turning to VITAMIN E [listing 1 of 2 here], the Scavenging activity in data set [3] amounted to 90.9%.

On to `CCCCCCCCCCCCCCCC(=O)OC[C@H](O)[C@H]1OC(=O)C(O)=C1O`, for which, in data set [3], the Scavenging activity turned out to be 95.7%.

Consider `O=C1C(OS(=O)(=O)O)=C(O)O[C@@H]1[C@@H](O)CO`, for which the Scavenging activity in data set [3] is 0%.

Compound `CCCCCCCCCC(=O)OC[C@H](O)[C@H]1OC(O)=C(O[C@@H]2OC(CO)[C@@H](O)C(O)[C@@H]2O)C1=O` (stereo partly specified) had a Distribution percent in data set [1] of 76.6. Further, the EC50 in data set [2] was 4.2 10uM. In addition, the Scavenging activity in data set [3] is 73.6%.

In turn, `O=C1C(O[C@@H]2OC(CO)[C@@H](O)C(O)[C@@H]2O)=C(O)O[C@@H]1[C@@H](O)CO` (stereo partly specified) had a Distribution percent in data set [1] of 0. For the same compound, the EC50 in data set [2] is given as 6.1 10uM. The Scavenging activity in data set [3] amounted to 68.9%.

In turn, `CCCCCCCCCCCCCCCCCC(=O)OC[C@H](O)[C@H]1OC(O)=C(O[C@@H]2OC(CO)[C@@H](O)C(O)[C@@H]2O)C1=O` (stereo partly specified) returned a Distribution percent in data set [1] of 84.6. Further, in data set [2], the EC50 is on record as 4.4 10uM. Further, in data set [3], the Scavenging activity is 77.5%.

Take `O=C1C(OP(=O)(O)O)=C(O)O[C@@H]1[C@@H](O)CO`: the Scavenging activity in data set [3] turned out to be 1.5%.

Take VITAMIN E [listing 2 of 2 here]: the EC50 in data set [2] was 1.9 10uM.

Regarding `CCCCCCCC(=O)OC[C@H](O)[C@H]1OC(O)=C(O[C@@H]2OC(CO)[C@@H](O)C(O)[C@@H]2O)C1=O` (stereo partly specified), the Distribution percent in data set [1] was found to be 43.4. Also, the EC50 in data set [2] was 5.7 10uM. In data set [3], the Scavenging activity is 76.6%.

Consider `CCCCCC(=O)OC[C@H](O)[C@H]1OC(O)=C(O[C@@H]2OC(CO)[C@@H](O)C(O)[C@@H]2O)C1=O` (stereo partly specified), for which the Distribution percent in data set [1] turned out to be 8.7. Also, in data set [2], the EC50 is listed as 5.4 10uM. Moreover, in data set [3], the Scavenging activity is 73.8%.

Compound `CCCCCCCCCCCCCC(=O)OC[C@H](O)[C@H]1OC(O)=C(O[C@@H]2OC(CO)[C@@H](O)C(O)[C@@H]2O)C1=O` (stereo partly specified) gave a Distribution percent in data set [1] of 87. For the same compound, in data set [2], the EC50 was 4.4 10uM. Besides, the Scavenging activity in data set [3] was 74.1%.

`CCCC(=O)OC[C@H](O)[C@H]1OC(O)=C(O[C@@H]2OC(CO)[C@@H](O)C(O)[C@@H]2O)C1=O` (stereo partly specified): in data set [1], the Distribution percent was 4. Besides, the EC50 in data set [2] is on record as 5.9 10uM. In addition, the Scavenging activity in data set [3] was 69.2%.

Take `CCCCCCCCCCCCCCCC(=O)OC[C@H](O)[C@H]1OC(O)=C(OC(=O)CCCCCCCCCCCCCCC)C1=O`: the Scavenging activity in data set [3] amounted to 23.7%.

In data set [1], `O=C1O[C@H]([C@@H](O)CO)C(O)=C1O` [ASCORBIC ACID] displayed a Distribution percent of 0.7. Also, in data set [2], the EC50 is 2.2 10uM. In data set [3], the Scavenging activity worked out at 94.3%.

In turn, `CCCCCCCCCCCCCCCC(=O)OC[C@H](O)[C@H]1OC(O)=C(O[C@@H]2OC(CO)[C@@H](O)C(O)[C@@H]2O)C1=O` (stereo partly specified) showed a Distribution percent in data set [1] of 87.3. Moreover, the EC50 in data set [2] was 4.1 10uM. Also, the Scavenging activity in data set [3] amounted to 76.4%.
